Measurements published in ChEMBL document CHEMBL1123711, “Substituted 1,2,3,4-tetrahydroaminonaphthols: antihypertensive agents, calcium channel blockers, and adrenergic receptor blockers with catecholamine-depleting effects” (J Med Chem, 1987).
The source made the active and inactive calls. The calls are words filed in the database; no cut-off is given here.

How the values were obtained:
Oryctolagus cuniculus = organism: Oryctolagus cuniculus; assay: Calcium channel blocking activity in vitro in rabbit thoracic aorta preparation (n=4) by using linear regression analysis; format: functional
In short: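 Rabbit thoracic aorta strips held under a 4-g preload in PSS at 37 °C, pH 7.35, gassed with 95% O2/5% CO2, equilibrated ≥1 h. Contraction by high-K+ (100 mM) PSS with Na+ reduced equimolarly. At plateau, cumulative test concentrations were added and relaxation was normalized to initial tension. IC50 by regression on the linear part of the concentration–response curve.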

Rattus norvegicus [1] = assay: Antihypertensive activity as percent maximum (over 24 h) decrease in blood pressure at 135 umol/kg, perorally (~40-50 mg/kg) in 5 spontaneously hypertensive rats (SHR); format: functional
Rattus norvegicus [2] = assay: Antihypertensive activity as percent maximum (0-6 hr) decrease in blood pressure at 135 umol/kg, perorally (~40-50 mg/kg) in 5 spontaneously hypertensive rats (SHR); format: functional
Rattus norvegicus [3] = assay: Antihypertensive activity as percent maximum (over 24 hr decrease in blood pressure at 135 umol/kg, perorally (~40-50 mg/kg) in 5 spontaneously hypertensive rats (SHR); format: functional
Canis familiaris = organism: Canis familiaris; assay: Compound was evaluated for the slow action potential blockade in canine Purkinje fibers in vitro (n = 4)
Rattus norvegicus [4] = assay: Antihypertensive activity as percent average (0-24 hr) decrease in blood pressure at 45 umol/kg po (~22 mg/kg) in 4 spontaneously hypertensive rats (SHR); format: functional
Rattus norvegicus [5] = assay: Antihypertensive activity as percent maximum (0-6 hr) decrease in blood pressure at 135 umol/kg po (~40-50 mg/kg) in 5 spontaneously hypertensive rats (SHR); format: functional
Rattus norvegicus [6] = assay: Antihypertensive activity as percent average (over 24 hr) decrease in blood pressure at 135 umol/kg po (~40-50 mg/kg) in 5 spontaneously hypertensive rats (SHR); format: functional
Rattus norvegicus [7] = assay: Percent Catecholamine-depletion in heart by administering a dose of 2 x 45 umol/kg, perorally to 4 spontaneously hypertensive rats (SHR).; format: functional
In short: (§1)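 SHR given two oral doses of 45 µmol/kg, 17 h apart. Rats decapitated 4 h after the second dose; hearts and brains quickly removed and frozen. Tissue extracts in glutathione centrifuged at 0 °C, and the protein-free supernatant diluted and assayed in duplicate for catecholamines by radioenzymatic kit.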

Rattus norvegicus [8] = assay: Antihypertensive activity as percent maximum (0-6 hr) decrease in blood pressure at 45 umol/kg po (~22 mg/kg) in 4 spontaneously hypertensive rats (SHR); format: functional
Rattus norvegicus [9] = assay: Antihypertensive activity as percent maximum (over 24 hr) decrease in blood pressure at 135 umol/kg, perorally (~40-50 mg/kg) in 5 spontaneously hypertensive rats (SHR); format: functional
Rattus norvegicus [10] = assay: Antihypertensive activity as percent maximum (over 24 hr) decrease in blood pressure at 135 umol/kg, perorally (~40-50 mg/kg) in 5 spontaneously hypertensive rats (SHR); NA denotes no activity; format: functional, organism-based
Rattus norvegicus [11] = assay: Antihypertensive activity as percent maximum (0-6 hr) decrease in blood pressure at 135 umol/kg, perorally (~40-50 mg/kg) in 5 spontaneously hypertensive rats (SHR); NA denotes no activity; format: functional, organism-based
Rattus norvegicus [12] = assay: Antihypertensive activity as percent average (over 24 hr) decrease in blood pressure at 135 umol/kg po (~40-50 mg/kg) in 5 spontaneously hypertensive rats (SHR); NA denotes not active; format: functional, organism-based
Rattus norvegicus [13] = assay: Antihypertensive activity as percent maximum (0-6 hr) decrease in blood pressure at 135 umol/kg po (~40-50 mg/kg) in 5 spontaneously hypertensive rats (SHR); NA denotes not active; format: functional, organism-based
[14] = target: Adrenergic receptor alpha; assay: Compound was evaluated for the alpha-Adrenoceptor pA2 blocking activity in vitro in rabbit thoracic aorta; format: functional, tissue-based, Oryctolagus cuniculus
Rattus norvegicus [15] = assay: Percent Catecholamine-depletion in brain by administering a dose of 2 x 45 umol/kg, perorally to 4 spontaneously hypertensive rats (SHR).; format: functional; in short: as §1
Rattus norvegicus [16] = assay: Antihypertensive activity as percent maximum (0-6 hr) decrease in blood pressure at 45 umol/kg poin 5 spontaneously hypertensive rats (SHR); format: functional

IC50 (Oryctolagus cuniculus)	SMILES	Decrease (Rattus norvegicus [2])	Decrease (Rattus norvegicus [9])	also measured
2500 nM	COc1cc2c(cc1OC)C[C@H](O)[C@@H](NCCC(c1ccccc1)C(C)C)C2.Cl (some centres undefined)	8%		Decrease (Rattus norvegicus [1]): 10%
5500 nM	COc1ccc(OC)c2c1C[C@H](NCCCc1ccccc1)[C@@H](O)C2.Cl	14%		Decrease (Rattus norvegicus [3]): 14%
300 nM	COc1ccc(CCN(C)CCCC(C#N)(c2ccc(OC)c(OC)c2)C(C)C)cc1OC (centres undefined)			IC50 (Canis familiaris): 110 nM; Average (Rattus norvegicus [4]): 21%; Decrease (Rattus norvegicus [5]): 40%; Decrease (Rattus norvegicus [6]): 32%; Depletion (Rattus norvegicus [7]): 75%; Max (Rattus norvegicus [8]): 16%
200 nM	COc1cc2c(cc1OC)C[C@H](NCCC(c1ccccc1)c1ccccc1)[C@H](O)C2.Cl			Decrease (Rattus norvegicus [5]): 14%; Decrease (Rattus norvegicus [6]): 19%
3600 nM	COc1ccc(OC)c2c1C[C@H](NCCCCc1ccccc1)[C@@H](O)C2.Cl	26%	23%	
400 nM	COc1cc2c(cc1OC)C[C@H](N(C)CCC(c1ccccc1)c1ccccc1)[C@@H](O)C2	11%	19%	
2800 nM	COc1cc2c(cc1OC)C[C@H](OC(C)=O)[C@@H](NCCC(c1ccccc1)c1ccccc1)C2.Cl	34%	34%	
200 nM	COc1cc2c(cc1OC)C[C@H](NCCC(c1ccccc1)c1ccccc1)CC2.Cl			Decrease (Rattus norvegicus [5]): 11%; Decrease (Rattus norvegicus [6]): 12%
2000 nM	COc1ccc(OC)c2c1C[C@H](NCCCCC(c1ccccc1)c1ccccc1)[C@@H](O)C2.Cl	10%		Decrease (Rattus norvegicus [1]): 10%
21000 nM	COc1ccc(OC)c2c1C[C@H](NCCc1ccccc1)[C@@H](O)C2			Decrease (Rattus norvegicus [10]): inactive; Decrease (Rattus norvegicus [11]): inactive
1000 nM	Cc1cc2c(cc1C)C[C@H](O)[C@@H](NCCC(c1ccccc1)c1ccccc1)C2.Cl	17%	32%	
1800 nM	COc1cc2c(cc1OC)C[C@H](OC)[C@@H](NCCC(c1ccccc1)c1ccccc1)C2			Decrease (Rattus norvegicus [12]): inactive; Decrease (Rattus norvegicus [13]): inactive
9400 nM	COc1cc2c(cc1OC)C[C@H](O)[C@@H](NC(=O)CC(c1ccccc1)c1ccccc1)C2	6%	16%	
1400 nM	COc1cc2c(cc1OC)C[C@H](O)[C@@H](NCCC1c3ccccc3-c3ccccc31)C2.Cl	32%	34%	
400 nM	COc1cc2c(cc1OC)C[C@H](O)[C@@H](NCCC(c1ccccc1)c1ccccc1)C2.Cl			pA2 [14]: 6; IC50 (Canis familiaris): 270 nM; Depletion (Rattus norvegicus [15]): 0%; Average (Rattus norvegicus [4]): 25%; Decrease (Rattus norvegicus [5]): 32%; Decrease (Rattus norvegicus [6]): 34%; Depletion (Rattus norvegicus [7]): 97%; Max (Rattus norvegicus [8]): 21%
13300 nM	COc1ccc(OC)c2c1C[C@H](NCC(c1ccccc1)c1ccccc1)[C@@H](O)C2.Cl	10%	16%	
19600 nM	Cl.Oc1cc2c(cc1O)C[C@H](O)[C@@H](NCCC(c1ccccc1)c1ccccc1)C2			Decrease (Rattus norvegicus [6]): 30%; Decrease (Rattus norvegicus [16]): 29%
13500 nM	COc1ccc(OC)c2c1C[C@H](NCCCc1nc3ccccc3s1)[C@@H](O)C2.Cl	16%	16%	
600 nM	COc1cc2c(cc1OC)C[C@H](O)[C@@H](NCCC(c1ccccc1)c1ccccc1OC)C2.Cl (some centres undefined)	21%	28%	
400 nM	Cl.O[C@H]1Cc2ccccc2C[C@@H]1NCCC(c1ccccc1)c1ccccc1	11%	8%	
300 nM	Cl.O[C@H]1Cc2cc3c(cc2C[C@@H]1NCCC(c1ccccc1)c1ccccc1)OCO3	25%	25%	
	COc1ccc(OC)c2c1C[C@H](NCCC(C1CCCCC1)C1CCCCC1)[C@@H](O)C2.Cl	27%	23%	
800 nM	COc1ccc(OC)c2c1C[C@H](NCCCC(c1ccccc1)c1ccccc1)[C@@H](O)C2.Cl	6%	10%	
23000 nM	COc1ccc(OC)c2c1C[C@H](NCCCc1c[nH]c3ccccc13)[C@@H](O)C2.Cl	23%	24%	
1500 nM	COc1ccc(OC)c2c1C[C@H](NCCC(c1ccccc1)c1ccccc1)[C@@H](O)C2.Cl	15%	19%	
